Screening data deposited in PubChem by several laboratories.
PHOSPHO1 block = inhibitors of human PHOSPHO1 phosphatase; inhibition, % at 13.3 µM; 290,000 tested, 1.1% active; AID 1565; recombinant PHOSPHO1, absorbance phosphatase assay; Q8TCT1; in the data active = inhibition above about 60%
RanGTP-Imp inh = disruptors of Ran-importin-beta complex formation – biochemical, FRET, CFP-Ran, YFP-importin-beta, homogeneous, primary screen; inhibition, % (test concentration not listed); 300,000 tested, 1.1% active; cell-free CFP-Ran/YFP-importin-beta FRET ratio; AID 2216;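 active = more than half of the replicate wells show a fall in the fluorescence ratio signal beyond about 16%, limit read from the data, passing the limit was not always enough; inconclusive = exactly half of the replicate wells pass the set limit; inactive = fewer than half of replicates pass the limit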;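 also: 0% = DMSO wells and 100% = Ran loaded with GDP instead of GTP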
Runt-CBFb FRET = Runt domain-CBFb interaction inhibition | 220,000 tested, 0.46% active | inhibition, % at 20 µM | Cerulean-Runt/Venus-CBFb FRET ratio 530/480, 1 h | Q01196+Q13951;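 active = inhibition over about 50% at 20 µM in the single-dose screen, limit read from the data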;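 also: 0% = DMSO wells and 100% = excess unlabeled CBFb competitor control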
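Measured by: fluorescence energy transfer, 422 nm excitation, 530/480 nm emission; Assay system: Cerulean-Runt domain; Medium: Tris pH 7.5 buffer with BSA; Measure: loss of energy transfer signal; Controls: 5 µM unlabeled CBFb as full-inhibition high control; Incubation: protein complex preformed 1 h, compound exposure 1 h, room temperature, dark.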
Runt-SMMHC FRET = inhibitors of human RUNX1 Runt domain binding to CBFb-SMMHC | inhibition, % at 20 µM | Cerulean-Runt/Venus-CBFb-SMMHC FRET ratio 530/480, 1 h | Q01196+Q13951 | AID 1434 | 220,000 tested, 0.74% active;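 active = mean inhibition across duplicate retests at 20 µM reaching about 50%, limit read from the data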;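 also: 0% = DMSO wells and 100% = wells with excess untagged CBFb-SMMHC; inhibitors lower the FRET ratio by blocking Runt binding to CBFb-SMMHC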
Efa HMGR inh = blocks class II HMG-CoA reductase of Enterococcus faecalis; purified E. faecalis HMGR, NADPH absorbance 340 nm kinetic; inhibition, % at 10 µM; 190,000 tested, 0.41% active;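 active = inhibition above a set limit, the median over all tested compounds plus 3 SD, cut at about 9.5% in these data; inconclusive = no clear call, values can overlap the other calls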;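 also: enzyme runs in reverse so mevalonate oxidation gives rising NADPH absorbance; 0% = complete reaction with DMSO and 100% = background rate lacking mevalonate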
Wee1 stabilizer = human Wee1 degradation inhibition, primary screen; HeLa Luc-Wee1K328M stability, luciferase luminescence; 100% = proteasome inhibitor MG132 effect; reporter increase, % at 5 µM; 220,000 tested, 1.2% active; AID 1321;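 active = activation above the mean of all tested compounds plus 3 SD, set per screening run, cut at about 8.8% in these data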;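 also: cells exposed to compound for 20 h before luminescence read; 0% = DMSO alone and 100% = MG132 at 30 µM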
Target sequence (P30291 whole entry K328M): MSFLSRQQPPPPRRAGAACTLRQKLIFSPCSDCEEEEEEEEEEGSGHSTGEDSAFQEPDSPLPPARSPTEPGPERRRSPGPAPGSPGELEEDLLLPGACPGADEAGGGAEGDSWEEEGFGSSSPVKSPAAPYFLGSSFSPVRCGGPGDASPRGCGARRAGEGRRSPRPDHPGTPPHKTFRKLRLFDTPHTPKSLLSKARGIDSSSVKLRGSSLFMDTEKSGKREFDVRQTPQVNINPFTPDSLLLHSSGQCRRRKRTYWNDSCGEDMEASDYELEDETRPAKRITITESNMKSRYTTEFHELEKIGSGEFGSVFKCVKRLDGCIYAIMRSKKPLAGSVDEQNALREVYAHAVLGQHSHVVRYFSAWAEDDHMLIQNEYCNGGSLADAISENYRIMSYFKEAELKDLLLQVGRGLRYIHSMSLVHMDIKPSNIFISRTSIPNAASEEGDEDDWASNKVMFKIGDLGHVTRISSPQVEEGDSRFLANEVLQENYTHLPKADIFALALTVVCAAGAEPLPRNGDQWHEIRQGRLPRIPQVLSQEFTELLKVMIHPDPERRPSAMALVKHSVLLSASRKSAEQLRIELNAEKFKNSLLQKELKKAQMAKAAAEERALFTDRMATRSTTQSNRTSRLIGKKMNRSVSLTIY
RUNX1 CBFb TR = inhibitors of human RUNX1 Runt domain binding to CBFb; shares compounds with Runt-CBFb FRET; TR-FRET RUNX1 Runt domain-CBFb binding; inhibition, % at 20 µM; 480 tested, 20% active; AID 1502; in the data active = inhibition above about 40%
* hit, by the source's call; ? = inconclusive; nt = no result given. Most compounds without a hit are left out; they make up all but 3.4% or so of the library.

SMILES	PHOSPHO1 block	RanGTP-Imp inh	Runt-CBFb FRET	Runt-SMMHC FRET	Efa HMGR inh	Wee1 stabilizer	RUNX1 CBFb TR
S=C(c1ccc(-c2ccc(Br)cc2)o1)N1CCCCC1	-8	0	nt	nt	2	3	nt
CCN1CCc2c(sc(NC(=O)c3ccc(C(=O)c4ccccc4)cc3)c2C(N)=O)C1	48	9	nt	nt	nt	nt	nt
CCOC(=O)C1=C(C)N(c2ccccc2)C(=O)/C1=C\c1ccc(O)c(OC)c1	-11	3	55*	-4	nt	-2	60*
CCC(=O)NC(=S)NNC(=O)c1ccccc1[N+](=O)[O-]	65*	-3	51*	48	4	2	-20
O=C(NC1CCCCCC1)c1ccc[nH]c1=S	-26	1	54*	60*	-3	-2	-36
Nc1nc(-c2ccc(Cl)cc2)cc(C(F)(F)F)n1	0	8	1	4	-2	0	nt
CC(Sc1nnc(-c2ccccc2F)n1N)C(=O)NCC1CCCO1 (centres undefined)	nt	3	nt	nt	nt	nt	nt
Cc1cccc(NC(=O)c2cc3c(=O)n4ccccc4nc3n(CC(C)C)c2=N)c1	8	2	3	9	-2	0	nt
COC(=O)c1ccc(C(=O)OC)c(NC(=S)N2CCCCC2C)c1 (centres undefined)	-5	?	72*	87*	-1	-2	67*
c1ccc(-c2cnnn2-c2ccccc2)cc1	5	-3	nt	nt	nt	nt	nt
CCCN(CC(=O)Nc1ccccc1OC)C(=O)c1cc(-c2cccs2)nn1-c1ccccc1	nt	0	nt	nt	nt	nt	nt
Oc1ccc(-c2csc(-c3cccnc3)n2)cc1O	19	-1	53*	33	nt	-2	68*
NS(=O)(=O)c1ccc(NC(=S)NC2CCCC2)cc1	81*	2	55*	31	-3	2	-16
O=C1CC(c2ccco2)CC(O)=C1C=NCCO (centres undefined)	3	1	81*	-5	0	0	21
O=C(Nc1ccc(F)c(F)c1)C1CCCN(S(=O)(=O)c2cnc[nH]2)C1 (centres undefined)	25	4	nt	nt	nt	nt	nt
O=C(CN1CCC(c2nc3ccccc3[nH]2)CC1)Nc1ccc2c(c1)OCO2	29	nt	0	0	-3	-4	nt
CCCCn1c(N)c(N(CC(C)C)C(=O)c2oc3ccc(Br)cc3c2C)c(=O)[nH]c1=O	nt	0	nt	nt	nt	nt	nt
O=c1oc2c(-c3ccc([N+](=O)[O-])cc3)cc(O)cc2s1	-74	7	56*	4	nt	1	-8
N#C/C(=C\c1cccnc1)C(=O)Nc1ccc(S(N)(=O)=O)cc1	-14	0	nt	nt	nt	nt	nt
CCOC(=O)C1=C(N)n2c(s/c(=C\c3ccncc3)c2=O)=C(C(=O)OCC)C1c1ccncc1 (centres undefined)	-22	2	nt	nt	-2	0	nt
COc1cc(Cl)c(C)cc1NC(=S)NN	32	2	51*	30	1	1	16
CC1=C(C(=O)N2CCOCC2)C(c2ccc(-c3ccccc3)cc2)NC(=S)N1 (centres undefined)	0	-2	12	15	-10	0	nt
COc1ccc(CC(=O)Nc2c(C(=O)N3CCN(c4ccccc4OC)CC3)oc3ccccc23)cc1OC	28	21	nt	nt	nt	nt	nt
COc1ccc(CC(=O)NCC(=O)N/N=C/c2sccc2C)cc1	33	2	nt	nt	nt	nt	nt
Cc1cc2c(c(=O)n1CCc1ccccc1)C(c1ccco1)C(C#N)=C(N)O2 (centres undefined)	11	11	62*	nt	-2	1	34
SMILES	PHOSPHO1 block	RanGTP-Imp inh	Runt-CBFb FRET	Runt-SMMHC FRET	Efa HMGR inh	Wee1 stabilizer	RUNX1 CBFb TR
CCN(CC)c1ccc(/C=N/NC(=O)c2ccco2)c(O)c1	20	63*	75*	82*	nt	5	20
O=[N+]([O-])c1ccc(C2CC(c3ccccc3)=Nc3ccccc3S2)cc1 (centres undefined)	37	-2	56*	-3	nt	-1	20
CC(=O)N(c1ccc2oc(=O)sc2c1)S(=O)(=O)c1cccs1	-39	7	72*	63*	-3	-2	22
CC(C)C(=O)Nc1c(-c2ccccc2Cl)c(=O)c2ccccc2n1C	1	-8	nt	nt	nt	nt	nt
C=CCNC(=O)/C(C#N)=C/c1c(N(Cc2ccccc2)Cc2ccccc2)nc2ccccn2c1=O	-4	4	51*	71*	-5	-2	-8
Cn1c(=O)nc2n(Cc3ccccc3)c3ccccc3cc-2c1=O	-19	121*	90*	82*	-2	7	-53
CC1(C)C(N(O)C(=O)Nc2ccccc2)N(c2cccc(Cl)c2)C(=O)N1O (centres undefined)	22	1	53*	-4	-7	1	-14
CCNC(=S)N(Cc1cc2c(C)ccc(C)c2[nH]c1=O)C1CCCC1	23	2	60*	28	-2	-4	23
CC(C)(Oc1ccc(Br)cc1Cl)C(=O)Nc1ccon1	37	0	nt	nt	nt	nt	nt
COC(=O)C1CN(C(=O)C(C)Oc2ccccc2F)c2ccccc2O1 (centres undefined)	20	2	nt	nt	nt	nt	nt
O=c1c(OC2OC(CO)C(O)C(O)C2OC2OC(CO)C(O)C(O)C2O)c(-c2ccc(O)cc2)oc2cc(O)cc(O)c12 (centres undefined)	36	nt	0	0	nt	nt	nt
COc1ccccc1C(C(=O)NCc1ccccc1)N(C(=O)c1csnn1)C1CC1 (centres undefined)	32	-2	nt	nt	nt	nt	nt
Cc1ccc(CN2CC34C=CC(O3)C(C(=O)NCc3ccc5c(c3)OCO5)C4C2=O)cc1 (centres undefined)	52	1	-2	-2	-1	0	nt
CC(=O)Oc1ccc2c(c1)O/C(=C\c1ccncc1)C2=O	26	-203	-338	-134	nt	-3	nt
O=C(CSc1ncnc2ccccc12)c1cccs1	-20	1	54*	90*	0	2	-28
COc1ccc(N2C(=O)C3C(C2=O)C(C(=O)c2ccc(Cl)cc2)N2CCCC32)cc1 (centres undefined)	-86	-2	0	-8	nt	0	nt
CC(Oc1ccc(Cl)cc1Cl)C(=O)N/N=C1\CCCc2ccccc21 (centres undefined)	-11	0	0	3	-1	0	nt
CN(CCC#N)C(=O)COC(=O)c1c2c(nc3ccccc13)/C(=C/c1ccco1)CC2	-32	-81	74*	nt	2	10*	63*
COc1cccc2[nH]c3c(Cl)ncnc3c12	1	3	52*	2	-4	2	28
